This note sets out measurements from ChEMBL document CHEMBL4265933, “Rationally designed divalent caffeic amides inhibit amyloid-β fibrillization, induce fibril dissociation, and ameliorate cytotoxicity” (Eur J Med Chem, 2018).

In assay [1] the target is T1, Amyloid-beta precursor protein (Homo sapiens, UniProt P05067). Briefly: Inhibition of amyloid beta (1 to 42) (unknown origin) assessed as fibril formation at 10 uM incubated with agitation for 1 min every hr measured over 80 hrs by thioflavin-T assay relative to control. Also noted: scale not given: the % may be the effect or the level left.
For assay [2], the target named is T1, Amyloid-beta precursor protein. Briefly: Inhibition of amyloid beta (1 to 42) fibrillization (unknown origin) at 12.5 to 25 uM incubated with agitation for 1 min every hr measured over 80 hrs by transmission electron microscopy. A digest of the protocol: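 End-point Aβ(1–42) products after 80 h ThT incubation (50 µM peptide, 37 °C) with 12.5 or 25 µM compound were applied to Formvar carbon-coated copper grids for 5 min. Grids were water-washed and stained with 2% uranyl acetate. Imaging was by TEM at 120 kV.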

Assay [3] deals with SH-SY5Y. Put plainly: Neuroprotective activity against amyloid beta (1 to 42 residues) induced cytotoxicity in human SH-SY5Y cells assessed as protection against amyloid beta (1 to 42 residues) induced decrease in cell viability at 25 uM after 24 hrs by LDH assay relative to control. The class given is functional. In a few lines: (§1)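 SH-SY5Y cells (DMEM/F12, 5% FBS, 37 °C, 5% CO2) were seeded at 10,000 cells/well for 24 h, then switched to serum-free medium. Cells received 10 µL end-point Aβ(1–42) ThT-assay product (peptide co-incubated with compound) for 24 h. Cleared medium was incubated with LDH substrate 30 min at room temperature, dark, and read at 490 nm. Cell-free background was subtracted; 2% Triton X-100 lysis set 100% cytotoxicity. Triplicate.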

The test system of assay [4] is Caenorhabditis elegans. Briefly: Protection against amyloid beta aggregation-induced paralysis in Caenorhabditis elegans CL4176 assessed as median survival time of worms at 40 uL pretreated with compound at 16 degC for 20 hrs followed by raising temperature to 25 degC (reference value: 42.2 hrs). The class given is functional.
Assay [5] has as its system SH-SY5Y. Briefly: Neuroprotective activity against amyloid beta (1 to 42 residues) induced cytotoxicity in human SH-SY5Y cells assessed as protection against amyloid beta (1 to 42 residues) induced decrease in cell viability at 0.01 uM after 24 hrs by LDH assay relative to control. The format is functional. In a few lines: as §1
Assay [6] concerns SH-SY5Y. Briefly: Neuroprotective activity against amyloid beta (1 to 42 residues) induced cytotoxicity in human SH-SY5Y cells assessed as protection against amyloid beta (1 to 42 residues) induced decrease in cell viability after 24 hrs by LDH assay. The format is functional, cell-based. A digest of the protocol:
as §1

Assay [7] has as its target T1, Amyloid-beta precursor protein. Put plainly: Inhibition of amyloid beta (1 to 42) fibrillization (unknown origin) incubated with agitation for 1 min every hr measured over 80 hrs by thioflavin-T assay.
Assay [8] has the same target. Put plainly: Inhibition of amyloid beta (1 to 42) (unknown origin) assessed as fibril formation at 3.1 uM incubated with agitation for 1 min every hr measured over 80 hrs by thioflavin-T assay relative to control. Also noted: scale not given: the % may be the effect or the level left. A digest of the protocol:
(§2)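 Synthetic Aβ(1–42) taken up in DMSO, diluted to 50 μM in 20 mM PB pH 7.4 (final DMSO 1.5%) with 5 μM ThT, compound 0.01–100 μM. Incubated at 37 °C with 1 min agitation hourly for 80 h. ThT read at ex 442/em 485 nm. The 80 h signal, buffer-subtracted, normalized to Aβ alone. Independent triplicates, SEM; IC50 fitted to Y=100/(1+10^(X−LogIC50)).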

For assay [9] the target is unchanged. Put plainly: Disaggregation of amyloid beta (1 to 42 residues) (unknown origin) preformed fibrils up to 100 uM measured immediately by Western blot analysis. A digest of the protocol: (§3)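 Preformed Aβ(1–42) fibrils incubated with compound at 0, 25, 50 or 100 μM for 0 or 14 days. Samples (20 μL plus SDS sample buffer) run on native 13% Tris-tricine gel without SDS, transferred to nitrocellulose at 250 mA for 75 min at 4 °C, blocked in 5% milk, probed with 4G8 and 6E10 plus anti-mouse IgG, ECL detection.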

Assay [10] has as its system SH-SY5Y. Put plainly: Neuroprotective activity against preformed amyloid beta (1 to 42 residues) fibril induced cytotoxicity in human SH-SY5Y cells assessed as protection against amyloid beta (1 to 42 residues) induced cell viability at 50 uM after 24 hrs by LDH assay (reference value: 17%). The format is functional. A digest of the protocol: (§4)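 Preformed fibrils: 0.1 mg Aβ(1–42) in 6 µL DMSO was diluted into 880 µL 20 mM PB pH 7.4 and shaken ≥4 days. Fibrils were then held with 0, 25, 50 or 100 µM compound. SH-SY5Y cells in serum-free medium received 10 µL sample for 24 h. LDH release was read at 490 nm, background-subtracted, and normalized to 2% Triton X-100 lysis as 100%.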

Assay [11] relates to SH-SY5Y. Briefly: Neuroprotective activity against preformed amyloid beta (1 to 42 residues) fibril induced cytotoxicity in human SH-SY5Y cells assessed as protection against amyloid beta (1 to 42 residues) induced decrease in cell viability at 25 uM after 24 hrs by LDH assay. The format is functional, cell-based. In a few lines:
as §4

Assay [12] concerns the target T1, Amyloid-beta precursor protein. Briefly: Disaggregation of amyloid beta (1 to 42 residues) (unknown origin) preformed fibrils at 100 uM measured immediately by transmission electron microscopy. A digest of the protocol:
(§5)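 Aβ(1–42) made by Fmoc solid-phase synthesis and HPLC-purified. Fibrils preformed by dissolving 0.1 mg peptide in DMSO, diluting in 20 mM PB pH 7.4, and shaking for at least 4 days. Fibrils mixed with compound (100 μM), sampled at time 0 or after 14 days, placed on carbon-coated grids, stained with 2% uranyl acetate and imaged by TEM at 120 kV.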

The test system of assay [13] is SH-SY5Y. Put plainly: Neuroprotective activity against preformed amyloid beta (1 to 42 residues) fibril induced cytotoxicity in human SH-SY5Y cells assessed as protection against amyloid beta (1 to 42 residues) induced cell viability at 100 uM after 24 hrs by LDH assay (reference value: 17%). The class given is functional. In a few lines: as §4
The target in assay [14] is T1, Amyloid-beta precursor protein. Briefly: Inhibition of amyloid beta (1 to 42) (unknown origin) assessed as fibril formation up to 100 uM incubated with agitation for 1 min every hr measured over 80 hrs by thioflavin-T assay. In a few lines:
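Synthetic Aβ(1–42) was dissolved in DMSO and diluted to 50 µM in 20 mM phosphate buffer, pH 7.4 (1.5% final DMSO), with 5 µM ThT. Compound was added at 0.01–100 µM and samples were held at 37 °C, agitated 1 min hourly. Fluorescence (ex 442, em 485 nm) was read over 80 h. Background-subtracted 80 h signal was normalized to Aβ alone and fit to Y=100/(1+10^(X−LogIC50)). Triplicate, SEM.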

The target is the same in assay [15]. Briefly: Disaggregation of amyloid beta (1 to 42 residues) (unknown origin) preformed fibrils at 100 uM measured on day 14 by transmission electron microscopy. In a few lines: as §5
For assay [16] the target is unchanged. Briefly: Disaggregation of amyloid beta (1 to 42 residues) (unknown origin) preformed fibrils up to 100 uM measured on day 14 by Western blot analysis. In a few lines:
as §3

Assay [17] shares this target. Put plainly: Inhibition of amyloid beta (1 to 42) (unknown origin) assessed as fibril formation at 100 uM incubated with agitation for 1 min every hr measured over 80 hrs by thioflavin-T assay relative to control. Also noted: scale not given: the % may be the effect or the level left. A digest of the protocol: as §2
Assay [18] shares this target. Put plainly: Inhibition of amyloid beta (1 to 42) (unknown origin) assessed as fibril formation at 25 uM incubated with agitation for 1 min every hr measured over 80 hrs by thioflavin-T assay relative to control. Further details: scale not given: the % may be the effect or the level left. In a few lines:
as §2

In assay [19] the test system is Caenorhabditis elegans. Briefly: Protection against amyloid beta aggregation-induced paralysis in Caenorhabditis elegans CL4176 assessed as survival rate of worms at 40 uL pretreated with compound at 16 degC for 20 hrs followed by raising temperature to 25 degC and measured at 26 hrs relative to control. The format is functional. A digest of the protocol: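 About 130 eggs of transgenic C. elegans CL4176 (muscle myo-3p::Aβ(1–42)) were grown at 16 °C on NGM plates with E. coli OP50. Plates were pretreated with 40 µL of a 6.27 mM compound solution; nematode growth medium served as buffer control. Temperature was raised to 25 °C at L4. Unparalysed worms (~100–130 per condition) were counted every 2 h. Five trials.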

The target in assay [20] is T1, Amyloid-beta precursor protein. Briefly: Disaggregation of amyloid beta (1 to 42 residues) (unknown origin) preformed fibrils incubated with agitation for 1 min every hr measured over 80 hrs by thioflavin-T assay. A digest of the protocol: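 Preformed Aβ(1–42) fibrils (25 μM; peptide in DMSO diluted into 20 mM PB pH 7.4, shaken at least 4 days) mixed with compound at 0–100 μM and 5 μM ThT. Incubated at 37 °C with 1 min agitation hourly. Fluorescence read at ex 442/em 485 nm, buffer background subtracted. Final signal normalized to fibrils alone; triplicate; IC50 fitted to Y=100/(1+10^(X−LogIC50)).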

Active and inactive are the calls of the source. No cut-off for these calls is given here.

T1 sequence (P05067 whole entry): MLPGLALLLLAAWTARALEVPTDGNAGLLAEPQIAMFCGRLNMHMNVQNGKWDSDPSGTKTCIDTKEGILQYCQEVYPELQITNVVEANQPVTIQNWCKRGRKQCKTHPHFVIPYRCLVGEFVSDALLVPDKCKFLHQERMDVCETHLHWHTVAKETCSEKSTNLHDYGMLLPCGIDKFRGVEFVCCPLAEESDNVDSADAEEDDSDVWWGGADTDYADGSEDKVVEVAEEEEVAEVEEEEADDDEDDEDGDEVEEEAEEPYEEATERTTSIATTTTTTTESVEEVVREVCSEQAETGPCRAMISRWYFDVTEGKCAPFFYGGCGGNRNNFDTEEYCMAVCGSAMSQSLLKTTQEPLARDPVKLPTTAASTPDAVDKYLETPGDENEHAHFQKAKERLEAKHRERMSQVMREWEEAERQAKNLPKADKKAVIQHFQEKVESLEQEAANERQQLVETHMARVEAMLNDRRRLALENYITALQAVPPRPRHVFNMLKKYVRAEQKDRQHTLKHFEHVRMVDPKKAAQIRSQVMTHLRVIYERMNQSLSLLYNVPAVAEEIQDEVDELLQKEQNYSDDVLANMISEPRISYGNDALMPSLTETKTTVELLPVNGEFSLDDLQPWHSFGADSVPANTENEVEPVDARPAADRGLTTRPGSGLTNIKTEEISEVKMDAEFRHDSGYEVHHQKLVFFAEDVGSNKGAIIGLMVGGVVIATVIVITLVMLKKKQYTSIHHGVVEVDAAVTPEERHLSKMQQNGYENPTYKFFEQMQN

Consider `O=C(/C=C/c1ccc(O)c(O)c1)O[C@H](Cc1ccc(O)c(O)c1)C(=O)NCc1cn(Cc2ccc(-c3ccc(Cn4cc(CNC(=O)[C@@H](Cc5ccc(O)c(O)c5)OC(=O)/C=C/c5ccc(O)c(O)c5)nn4)cc3)cc2)nn1`, for which, in [1], the Activity turned out to be 65.1%.
`C#CCNC(=O)/C=C/c1ccc(O)c(O)c1`: the Activity in assay [1] came out at 79.4%.
With `O=C(/C=C/c1ccc(O)c(O)c1)NCCOCCOCCNC(=O)/C=C/c1ccc(O)c(O)c1`, the inhibition result in assay [2] was “inactive”. Moreover, the Activity in assay [1] amounted to 64.7%.
In the case of `O=C(/C=C/c1ccc(O)c(O)c1)NCc1cn(Cc2ccc(Cn3cc(CNC(=O)/C=C/c4ccc(O)c(O)c4)nn3)cc2)nn1`, the Activity in [1] turned out to be 76.5%.
Take `O=C(/C=C/c1ccc(O)c(O)c1)NCCOCCOCCOCCNC(=O)/C=C/c1ccc(O)c(O)c1`: in [2], the inhibition entry is “inactive”. Further, the Activity in assay [1] was 79.4%.
Turning to `C#CCCCNC(=O)/C=C/c1ccc(O)c(O)c1`, the Activity in [1] was 135%.
As for `COc1cc(/C=C/C(=O)CC(=O)/C=C/c2ccc(O)c(OC)c2)ccc1O` [CURCUMIN], the Activity was 20% in the assay on SH-SY5Y [3] and “Dose-dependent effect” with SH-SY5Y [6]. The MST in the assay on Caenorhabditis elegans [4] was 25.7 h. Further, the outcome in the assay on SH-SY5Y [5] was inactive. Moreover, the inhibition result in [2] was “Active”. Moreover, the inhibition result in assay [7] is “Dose-dependent effect”.
On to `O=C(/C=C/c1ccc(O)c(O)c1)O[C@H](Cc1ccc(O)c(O)c1)C(=O)O`, for which the Activity in assay [1] was found to be 79.1%.
On the same count and under the same terms, for `C#CCCCCNC(=O)/C=C/c1ccc(O)c(O)c1` the value was 67.6%; for `O=C(/C=C/c1ccc(O)c(O)c1)NCCCCc1cn(Cc2ccc(-c3ccc(Cn4cc(CCCCNC(=O)/C=C/c5ccc(O)c(O)c5)nn4)cc3)cc2)nn1`, 61.8%.
For the compound `O=C(O)/C=C/c1ccc(O)c(O)c1` [CAFFEIC ACID], the Activity in the assay on SH-SY5Y [3] was 20%; in the assay on SH-SY5Y [5] it was 5%; in the assay with SH-SY5Y [6] it was “Dose-dependent effect”; in [1], 91.2%. The MST with Caenorhabditis elegans [4] was 26.3 h. In assay [2], the inhibition result is “Active”. In [7], this compound yielded a concentration for half-maximal inhibition (IC50) of 15.6 µM. For the same compound, in assay [7], the inhibition entry is “Dose-dependent effect”.
With `O=C(/C=C/c1ccc(O)c(O)c1)CC(=O)/C=C/c1ccc(O)c(O)c1`, the Activity in assay [1] amounted to 11.5%.
For the compound `O=C(/C=C/c1ccc(O)c(O)c1)NCCCNC(=O)/C=C/c1ccc(O)c(O)c1`, the Activity in assay [8] is 60%; with SH-SY5Y [10], 12%; with SH-SY5Y [3] it was 34%; in the assay on SH-SY5Y [5], 19%; with SH-SY5Y [13] it was 9%; in the assay on SH-SY5Y [6], “Dose-dependent effect”. Further, the Activity was 52.9% in assay [1], 1% in [17], 8% in assay [18] and “Dose-dependent effect” in assay [20]. Also, the outcome (in [9]; with SH-SY5Y [11]; in [12]) was inactive. For the same compound, the MST in the assay with Caenorhabditis elegans [4] stood at 27.3 h. In addition, the inhibition result in [14] and in assay [2] was “Active” throughout. Moreover, the outcome in assay [15] and in [16] was Active. Also, the IC50 in assay [7] worked out at 4.9 µM; in assay [20] it was 4.2 µM. Further, the inhibition result in assay [7] is “Dose-dependent effect”. In addition, the “fold change (FC)” value in the assay on Caenorhabditis elegans [19] is on record as 2.5.
As for `O=C(/C=C/c1ccc(O)c(O)c1)NCc1cn(Cc2ccc(-c3ccc(Cn4cc(CNC(=O)/C=C/c5ccc(O)c(O)c5)nn4)cc3)cc2)nn1`, the Activity in assay [1] came out at 88.2%.
As for `O=C(/C=C/c1ccc(O)c(O)c1)NCCCc1cn(Cc2ccc(-c3ccc(Cn4cc(CCCNC(=O)/C=C/c5ccc(O)c(O)c5)nn4)cc3)cc2)nn1`, the Activity in assay [1] is 112%.
As to `O=C(/C=C/c1ccc(O)c(O)c1)NCCOCCOCCOCCOCCOCCNC(=O)/C=C/c1ccc(O)c(O)c1`, the inhibition entry in assay [2] is “inactive”. Moreover, the Activity in assay [1] was determined as 67.6%.
On to `O=C(/C=C/c1ccc(O)c(O)c1)NCCOCCOCCOCCOCCNC(=O)/C=C/c1ccc(O)c(O)c1`, for which the inhibition result in assay [2] was “inactive”. Besides, in [1], the Activity came to 61.8%.
`C#CCNC(=O)[C@@H](Cc1ccc(O)c(O)c1)OC(=O)/C=C/c1ccc(O)c(O)c1`: the Activity in assay [1] came out at 107%.
